Data on six molecules can be found in ChEMBL document CHEMBL1140981, “Substrate optimization for monitoring cathepsin C activity in live cells” (Bioorg Med Chem, 2009).

Each structure is given as a SMILES string. Calls of active or inactive are those of the source. The calls are words filed in the database; no cut-off is given here.

One may read the Ki as the equilibrium dissociation constant of an inhibitor or competing ligand from its target. The term IC50 denotes the midpoint of a concentration-inhibition curve.

For one assay, the target named is Cathepsin S (Homo sapiens, UniProt P25774). Nature of the assay: Inhibition of human recombinant cathepsin S by fluorescence assay.
The target of assay [1] is T1, Dipeptidyl peptidase 1 (Homo sapiens, UniProt P53634). Nature of the assay: Blockade of conjugation of cathepsin C in human B721 cells to I125-labeled (S)-2-amino-N-((S)-1-(4-hydroxy-3-iodophenylsulfonyl)-5-phenylpent-1-en-3-yl)pentanamide pretreated for 30 mins before addition of I125-labeled (S)-2-amino-N-((S)-1-(4-hydroxy-3-iodophenylsulfonyl)-5-phenylpent-1-en-3-yl)pentanamide by SDS-PAGE. Type of assay: cell-based. In a few lines: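 B721 cells at 1 × 10⁶ cells/mL were preincubated with compound or DMSO (final 50, 10, 1, 0.1, 0 μM) for 30 min at 37 °C, 5% CO2. ¹²⁵I-labeled probe was then added at 2 nM for another 30 min at 37 °C. Cells were pelleted, lysed and boiled. Labeled cathepsin C was resolved by SDS–PAGE and quantified by phosphorimaging.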

Another assay addresses Cathepsin B (Homo sapiens, UniProt P07858). Nature of the assay: Inhibition of human recombinant cathepsin B by fluorescence assay.
In the next assay the target is T2, Pro-cathepsin H (Homo sapiens, UniProt P09668).
T2 sequence (P09668 whole entry): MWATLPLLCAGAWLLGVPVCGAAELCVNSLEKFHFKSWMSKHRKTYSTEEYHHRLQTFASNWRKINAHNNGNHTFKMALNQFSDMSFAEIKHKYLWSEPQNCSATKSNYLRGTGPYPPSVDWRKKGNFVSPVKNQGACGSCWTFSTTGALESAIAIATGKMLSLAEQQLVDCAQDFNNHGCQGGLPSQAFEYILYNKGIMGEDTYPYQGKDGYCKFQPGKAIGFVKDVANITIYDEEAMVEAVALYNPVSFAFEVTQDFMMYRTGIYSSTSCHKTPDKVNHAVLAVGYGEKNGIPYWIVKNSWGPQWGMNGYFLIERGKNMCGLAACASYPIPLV
Description: Inhibition of human recombinant cathepsin H by fluorescence assay. The method, boiled down: (§1)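 Recombinant human enzyme was preincubated with inhibitor for 20 min. Substrate was then added: H-Arg-AMC for cathepsin H, H₂N-Gly-Phe-AMC for cathepsin C. Buffer was 100 mM NaOAc, 1 mM EDTA, 0.01% Brij-35, 5 mM DTT, pH 5.5, 37 °C. AMC release was read by fluorescence, ex 380/em 450 nm. Progress curves were fitted to the Morrison equation, and apparent values were converted to Ki assuming competitive inhibition.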

In another assay the target is T3, Cathepsin K (Homo sapiens, UniProt P43235).
T3 sequence (P43235 whole entry): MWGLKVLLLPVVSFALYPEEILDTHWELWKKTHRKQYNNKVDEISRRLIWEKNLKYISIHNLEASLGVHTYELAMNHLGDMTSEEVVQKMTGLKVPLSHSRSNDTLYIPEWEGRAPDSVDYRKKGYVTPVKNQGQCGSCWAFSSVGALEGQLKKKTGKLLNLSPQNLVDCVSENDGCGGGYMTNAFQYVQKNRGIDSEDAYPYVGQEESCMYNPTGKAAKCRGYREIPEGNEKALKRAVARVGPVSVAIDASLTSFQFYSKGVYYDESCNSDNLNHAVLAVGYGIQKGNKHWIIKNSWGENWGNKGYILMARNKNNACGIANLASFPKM
Nature of the assay: Inhibition of human recombinant cathepsin K by fluorescence assay.

Assay [2] addresses T1, Dipeptidyl peptidase 1. Nature of the assay: Inhibition of cathepsin C in human B721 cells by FACS assay. The format is cell-based. In a few lines:
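B721 EBV-immortalized B cells were washed and resuspended in serum-free, phenol red-free RPMI 1640 at 1 × 10⁶ cells/mL. Cells were pretreated with compound or DMSO (final 10, 3.3, 1.1, 0.37, 0.12, 0 μM) for 30 min at 37 °C, 5% CO2. (H₂N-Abu-Hph)₂-rhodamine (final 2 μM) and propidium iodide (4 μg/mL) were added. Flow cytometry read ex 488/em 530 nm at three time points 15 min apart.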

Assay [3] addresses T1, Dipeptidyl peptidase 1. Nature of the assay: Inhibition of human recombinant cathepsin C by fluorescence assay. The method, boiled down:
as §1

Assay [4] addresses T1, Dipeptidyl peptidase 1. Nature of the assay: Binding affinity to cathepsin C in human B721 cells assessed as cellular compound turnover in presence of (S)-2-Amino-pentanoic acid ((S)-3-methanesulfonyl-1-phenethyl-allyl)-amide. The format is cell-based.
For assay [5], the species on record is Homo sapiens. Description: Selectivity for human recombinant cathepsin C over human recombinant cathepsin K.
Assay [6] deals with Procathepsin L (Homo sapiens) (UniProt P07711). Nature of the assay: Inhibition of human recombinant cathepsin L by fluorescence assay.
The species entered for assay [7] is Homo sapiens. Description: Selectivity for human recombinant cathepsin C over human recombinant cathepsin H.
The species entered for assay [8] is Homo sapiens. Description: Selectivity for human recombinant cathepsin C over human recombinant cathepsin B.
The species entered for assay [9] is Homo sapiens. Description: Selectivity for human recombinant cathepsin C over human recombinant cathepsin S.
The species entered for assay [10] is Homo sapiens. Nature of the assay: Selectivity for human recombinant cathepsin C over human recombinant cathepsin L.

Cathepsin S, sequence (P25774 whole entry): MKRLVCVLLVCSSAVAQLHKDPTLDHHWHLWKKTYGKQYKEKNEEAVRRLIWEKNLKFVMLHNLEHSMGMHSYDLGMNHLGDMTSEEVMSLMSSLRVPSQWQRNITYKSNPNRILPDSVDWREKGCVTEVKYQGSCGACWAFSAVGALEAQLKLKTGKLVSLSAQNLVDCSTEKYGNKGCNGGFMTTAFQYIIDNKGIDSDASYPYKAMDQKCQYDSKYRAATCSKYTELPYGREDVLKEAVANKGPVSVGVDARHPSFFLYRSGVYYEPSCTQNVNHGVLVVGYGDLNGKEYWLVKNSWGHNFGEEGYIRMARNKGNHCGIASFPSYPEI
T1 sequence (P53634 25-134 limits assumed): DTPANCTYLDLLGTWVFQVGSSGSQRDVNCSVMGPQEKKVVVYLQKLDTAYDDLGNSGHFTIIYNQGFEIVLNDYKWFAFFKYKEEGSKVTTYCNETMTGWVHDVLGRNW
T1 sequence (P53634 231-394 limits assumed): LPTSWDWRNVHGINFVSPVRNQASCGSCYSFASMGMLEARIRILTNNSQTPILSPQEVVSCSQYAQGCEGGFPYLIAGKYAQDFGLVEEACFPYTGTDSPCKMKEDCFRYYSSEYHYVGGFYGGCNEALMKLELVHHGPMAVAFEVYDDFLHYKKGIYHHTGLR
T1 sequence (P53634 395-463 limits assumed): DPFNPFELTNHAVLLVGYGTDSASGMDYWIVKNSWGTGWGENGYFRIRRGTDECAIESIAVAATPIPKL
Procathepsin L (Homo sapiens), sequence (P07711 114-333 limits assumed): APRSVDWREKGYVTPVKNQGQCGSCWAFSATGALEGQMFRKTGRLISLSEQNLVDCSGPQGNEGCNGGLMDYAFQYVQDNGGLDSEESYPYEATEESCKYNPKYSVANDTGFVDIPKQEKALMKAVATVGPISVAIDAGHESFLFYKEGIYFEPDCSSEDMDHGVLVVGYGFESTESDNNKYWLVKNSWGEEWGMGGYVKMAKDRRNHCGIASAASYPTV

Take `CC(C)C[C@H](NC(=O)N1CCOCC1)C(=O)N[C@H](/C=C/S(=O)(=O)c1ccccc1)CCc1ccccc1`: the Ki on Cathepsin S is less than 0.1 nM; at Cathepsin B it was 64 nM; at Pro-cathepsin H it was 1400 nM; at Cathepsin K it was 1.2 nM. Besides, the IC50 at Dipeptidyl peptidase 1 [1] worked out at 4000 nM; against Dipeptidyl peptidase 1 [2] it was 2600 nM. In addition, the INH on Dipeptidyl peptidase 1 [3] was found to be 1800 nM.
With `CC[C@H](N)C(=O)N[C@@H](CCc1ccccc1)C(=O)Nc1ccc2c(c1)Oc1cc(NC(=O)[C@H](CCc3ccccc3)NC(=O)[C@@H](N)CC)ccc1C21OC(=O)c2ccccc21`, the result at Dipeptidyl peptidase 1 [4] was inactive.
On to `CC[C@H](N)C(=O)N[C@H](C#N)Cc1ccc(-c2ccccc2)cc1`, for which the Ki on Cathepsin S was greater than 100000 nM; on Cathepsin B, greater than 100000 nM; at Pro-cathepsin H, 3700 nM; at Cathepsin K it was 18000 nM. Further, the IC50 was 10000 nM at Dipeptidyl peptidase 1 [1] and 6100 nM against Dipeptidyl peptidase 1 [2]. For the same molecule, the INH on Dipeptidyl peptidase 1 [3] worked out at 1.5 nM.
On to `CCC[C@H](N)C(=O)N[C@@H](CCc1ccccc1)C(=O)Nc1ccc2c(c1)Oc1cc(NC(=O)[C@H](CCc3ccccc3)NC(=O)[C@@H](N)CCC)ccc1C21OC(=O)c2ccccc21`, for which the result at Dipeptidyl peptidase 1 [4] was inactive.
On to `CCC[C@H](N)C(=O)N[C@H](/C=C/S(=O)(=O)c1ccccc1)CCc1ccccc1`, for which the Ki at Cathepsin S was determined as 5.5 nM; on Cathepsin B, 1100 nM; on Pro-cathepsin H, 137 nM; on Cathepsin K, 120 nM. Besides, the Activity in the assay filed under Homo sapiens [5], in the assay listed under Homo sapiens [7], in the assay listed under Homo sapiens [8], in the assay listed under Homo sapiens [9] and in the assay listed under Homo sapiens [10] was 75 each time. Also, the INH in [6] is 20 nM; at Dipeptidyl peptidase 1 [3] it was 0.2 nM. The IC50 at Dipeptidyl peptidase 1 [1] worked out at 100 nM; on Dipeptidyl peptidase 1 [2], 70 nM.
Regarding `O=C1OC2(c3ccc(NC(=O)[C@H](CCc4ccccc4)NC(=O)[C@@H]4CCCN4)cc3Oc3cc(NC(=O)[C@H](CCc4ccccc4)NC(=O)[C@@H]4CCCN4)ccc32)c2ccccc21`, on Dipeptidyl peptidase 1 [4], the result was inactive.
